Assay results taken from ChEMBL document CHEMBL6121022, “Cytotoxic and Noncytotoxic Steroidal Constituents of Cryptolepis dubia” (J Nat Prod, 2025).

How the values were obtained:
OVCAR-5 = assay: Cytotoxicity against human OVCAR-5 cells assessed as inhibition of cell viability incubated for 72 hrs by celltiter-blue cell viability assay; format: functional, cell-based; settings: OVCAR-5, 72 h
How it was run: (§1)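 Cells grown in RPMI 1640 or DMEM with 10% FBS, penicillin 100 units/mL and streptomycin 100 μg/mL. Treated with compounds for 72 h; vehicle negative control, paclitaxel positive control. Viability read by CellTiter-Blue absorbance. IC50 relative to vehicle control by nonlinear regression; triplicate measurements, representative of three independent experiments.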

MDA-MB-231 = assay: Cytotoxicity against human MDA-MB-231 cells assessed as inhibition of cell viability incubated for 72 hrs by celltiter-blue cell viability assay; format: functional, cell-based; settings: MDA-MB-231, 72 h; how it was run: as §1
[1] = Inhibition of Na+/K+-ATPase (unknown origin) by luminescent ADP detection assay; parameters: species or system Homo sapiens
How it was run: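 NKA activity read as ADP formed, by luminescent ADP detection (ADP-Glo Max). IC50 is the concentration giving 50% inhibition of NKA activity. In vitro measurements were run in triplicate and are representative of three independent experiments.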

OVCAR-3 = assay: Cytotoxicity against human OVCAR-3 cells assessed as inhibition of cell viability incubated for 72 hrs by celltiter-blue cell viability assay; format: functional, cell-based; settings: OVCAR-3, 72 h; how it was run: as §1
MDA-MB-435 = assay: Cytotoxicity against human MDA-MB-435 cells assessed as inhibition of cell viability incubated for 72 hrs by celltiter-blue cell viability assay; format: functional, cell-based; settings: MDA-MB-435, 72 h; how it was run: as §1
HT-29 = assay: Cytotoxicity against human HT-29 cells assessed as inhibition of cell viability incubated for 72 hrs by celltiter-blue cell viability assay; format: functional, cell-based; settings: HT-29, 72 h; how it was run: as §1

Row | Structure (SMILES) | IC50 (OVCAR-5) [µM] | IC50 (MDA-MB-231) [µM] | IC50 [1] [µM] | IC50 (OVCAR-3) [µM] | IC50 (MDA-MB-435) [µM] | IC50 (HT-29) [µM]
1 | CO[C@H]1C[C@H](O[C@H]2CC[C@@]3(C)[C@@H](C2)C[C@@H]2O[C@]24[C@@H]3[C@H](OC(C)=O)C(=O)[C@]2(C)[C@@H](C3=CC(=O)OC3)CC[C@]42O)O[C@@H](C)[C@@H]1OC(C)=O | > 10 | > 10 | > 100 | > 10 | > 10 | > 10
2 | CC(=O)O[C@H]1C(=O)[C@@]2(C)[C@H]([C@H](OC(=O)c3ccccc3)[C@]3(O)C[C@H](OC(=O)[C@H](O)[C@@H](NC(=O)c4ccccc4)c4ccccc4)C(C)=C1C3(C)C)[C@]1(OC(C)=O)CO[C@@H]1C[C@@H]2O [PACLITAXEL] |  |  |  |  |  | 0.0034
3 | C[C@]12CC[C@H]3[C@@H](C=CC4=CC(=O)[C@H](O)C[C@@]43C)[C@@H]1CC[C@@H]2C(=O)O | > 10 | > 10 | > 100 | > 10 | > 10 | > 10
4 | CO[C@H]1C[C@H](O[C@H]2CC[C@@]3(C)[C@@H](C2)C[C@@H]2O[C@]24[C@@H]3[C@H](O)C(=O)[C@]2(C)[C@H](C3=CC(=O)OC3)CC[C@]42O)O[C@@H](C)[C@@H]1O | > 10 | > 10 | 40 | 7 | > 10 | > 10
5 | C[C@H]1O[C@@H](O[C@H]2[C@@H](O)C[C@H](O[C@H]3[C@@H](O)C[C@H](O[C@H]4CC[C@@]5(C)[C@H](CC[C@@H]6[C@@H]5CC[C@]5(C)[C@@H](C7=CC(=O)OC7)CC[C@]65O)C4)O[C@@H]3C)O[C@@H]2C)C[C@H](O)[C@@H]1O [DIGITOXIN] |  |  | 0.46 |  |  | 
6 | C[C@]12CC[C@H]3[C@@H](C=CC4=CC(=O)[C@H](O)C[C@@]43C)[C@@H]1CC[C@@H]2C(=O)CO | > 10 | > 10 |  | > 10 | > 10 | > 10
